Results filed as inconclusive are left out. Active and inactive are the calls of the source.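 Rule for the calls: active = inhibition of 30% or more at any tested concentration; inactive = the rest, inconclusive results apart.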
biological target: M17 leucyl aminopeptidase (Plasmodium falciparum 3D7); test: Inhibition of P. falciparum M17 aminopeptidase – biochemical, QFRET, set 2, dose response (AID 602216); details: recombinant PfM17LAP, H-Leu-NHMec fluorogenic cleavage
Method in brief: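 Assay system: Recombinant P. falciparum M17 leucine aminopeptidase | Detection: Fluorescence from released NHMec leaving group | Incubation: 90 min reaction | Evaluation: IC50 from four-parameter logistic fit, limits fixed 0–100% inhibition | Reagent: H-Leu-NHMec substrate, 0.1 mM | Controls: Full reaction and no-enzyme wells | Medium: pH 7.5 buffer containing CoCl2 | Compound: Series from 100 to 0.2 µM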

First: COc1ccc(CCCC(=O)NO)cc1
Second: COc1ccc(CC(=O)NO)cc1
The IC50 of the first is 5.3-fold higher: 2.85 µM for the first, 0.54 µM for the second.

Going from `CCCCOc1ccc(CCC(=O)NO)cc1` to `CCCCOc1ccc(CC(=O)NO)cc1`, the IC50 falls from 2.3 µM to 0.41 µM (5.6-fold). The second is the more potent here.

`CC(C)COc1ccc(CC(=O)NO)cc1` and `CCOc1ccc(CC(=O)NO)cc1` are within 1.5-fold of each other in IC50: 0.95 µM for the first, 0.74 µM for the second.

Compared with `O=C(NO)c1cccc2ccccc12`, `O=C(Cc1ccc(Oc2ccccc2)cc1)NO` is 22-fold lower in IC50: 9.08 µM for the first, 0.41 µM for the second. The second is the more potent here.

First: CCCCc1ccc(CC(=O)NO)cc1
Second: Cc1ccc(CC(=O)NO)cc1
The IC50 of the first is 2.6-fold lower: 0.38 µM for the first, 0.98 µM for the second. The first is the more potent here.

Compared with `O=C(Cc1ccc(OCc2ccccc2)cc1)NO`, `CN(O)C(=O)Cc1ccc(OCc2ccccc2)cc1` is 33-fold higher in IC50: 0.63 µM for the first, 20.6 µM for the second.

First: CCCCOc1ccc(C(=O)NO)cc1
Second: CCCCOc1ccc(CC(=O)N(C)O)cc1
The IC50 of the first is 5.5-fold lower: 3.3 µM for the first, 18 µM for the second.

Compared with `CC(C)(C(=O)NO)c1ccccc1`, `O=C(Cc1ccc2c(c1)CCCC2)NO` is 340-fold lower in IC50: 60.3 µM for the first, 0.18 µM for the second.

First: CCCCCCCCCC(=O)NO
Second: CCCCOc1ccc(CNc2c(N(C)O)c(=O)c2=O)cc1
The IC50 of the first is 17-fold lower: 1.92 µM for the first, 33.2 µM for the second.

same assay, conditions: recombinant PfM17LAP, H-Leu-NHMec fluorogenic cleavage; at 1.56 µM (top of the series)

For `COC(=O)Cc1ccc(OCCN(C)C)cc1`, the inhibition was “inactive”.

same assay, conditions: recombinant PfM17LAP, H-Leu-NHMec fluorogenic cleavage; at 100 µM (top of the series)

For `CCCCOc1ccc(CC(=O)O)cc1`, the inhibition was “inactive”.
With `CCCOc1ccc(CC(=O)OC)cc1` the inhibition was “inactive”.
For `CCC(C)Oc1ccc(CC(=O)OC)cc1` (stereo not drawn), the inhibition was “inactive”.
In the case of `COC(=O)Cc1ccc(OCC(C)C)cc1`, the inhibition is reported as “inactive”.

Source: PubChem BioAssay AID602216 (Southern Research Specialized Biocontainment Screening …, 2012)
